Assay results from ChEMBL document CHEMBL1932936, “Oxidative folding of lysozyme with aromatic dithiols, and aliphatic and aromatic monothiols” (Bioorg Med Chem, 2012).
≈ marks a conversion by molar mass, not a printed value.

What was measured:
[1] = Dissociation constant, pKa of the compound; type: physicochemical
[2] = molecular target: Lysozyme C (Gallus gallus) (UniProt P00698); test: Renaturation of 1 mg/mL reduced hen egg white lysozyme assessed as apparent rate of renaturation at 40 mM at pH 8 by Micrococcus lysodeikticus lysis-based enzyme assay in presence of 1 mM GSSG
Sequence of Lysozyme C (Gallus gallus) (P00698 whole entry): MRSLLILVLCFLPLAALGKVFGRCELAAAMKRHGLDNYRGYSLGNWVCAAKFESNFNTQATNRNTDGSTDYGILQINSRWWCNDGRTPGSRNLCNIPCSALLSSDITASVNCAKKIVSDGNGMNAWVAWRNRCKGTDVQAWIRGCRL
Procedure, shortened: (§1)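 Reduced lysozyme prepared in 0.1 M acetic acid with 6 M Gdn HCl, pH 2.5, then neutralised to pH 7.0 or 8.0 with KOH and set to 10 mg/mL. Diluted 10-fold into deoxygenated buffer: 0.1 M bis tris propane–HCl (pH 7.0) or Tris–HCl (pH 8.0), 1 mM EDTA, thiol plus GSSG. Final 1 mg/mL protein, 1.7 M Gdn HCl, 25 °C. Aliquots taken over time, diluted and assayed for activity.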

[3] = molecular target: Lysozyme C (Gallus gallus) (UniProt P00698); test: Renaturation of 1 mg/mL reduced hen egg white lysozyme assessed as apparent rate of renaturation at 20 mM at pH 7 by Micrococcus lysodeikticus lysis-based enzyme assay in presence of 1 mM GSSG
Procedure, shortened: (§2)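 Reduced lysozyme was dissolved in 0.1 M acetic acid with 6 M Gdn HCl (pH 2.5), brought to pH 7.0 or 8.0 with KOH, and set to 10 mg/mL by A280. It was then diluted 10-fold into deoxygenated buffer: 0.1 M bis tris propane–HCl or Tris–HCl, 1.25 M Gdn HCl, 1 mM EDTA, thiol plus GSSG. Final protein was 1 mg/mL, final Gdn HCl 1.7 M, 25 °C. Aliquots taken at intervals and assayed for activity. Errors are standard deviations.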

[4] = molecular target: Lysozyme C (Gallus gallus) (UniProt P00698); test: Renaturation of 1 mg/mL reduced hen egg white lysozyme assessed as apparent rate of renaturation at 20 mM at pH 8 by Micrococcus lysodeikticus lysis-based enzyme assay in presence of 1 mM GSSG; procedure, shortened: as §2
[5] = molecular target: Lysozyme C (Gallus gallus) (UniProt P00698); test: Renaturation of 1 mg/mL reduced hen egg white lysozyme assessed as apparent rate of renaturation at 10 mM at pH 7 by Micrococcus lysodeikticus lysis-based enzyme assay in presence of 1 mM GSSG; procedure, shortened: as §2
[6] = Solubility of the compound in water; type: physicochemical; conditions: buffer
[7] = molecular target: Lysozyme C (Gallus gallus) (UniProt P00698); test: Renaturation of 1 mg/mL reduced hen egg white lysozyme assessed as maximum enzyme activity at 10 mM at pH 7 by Micrococcus lysodeikticus lysis-based enzyme assay in presence of 1 mM GSSG; set-up: scale not given: the % may be the effect or the level left; procedure, shortened: as §2
[8] = molecular target: Lysozyme C (Gallus gallus) (UniProt P00698); test: Renaturation of 1 mg/mL reduced hen egg white lysozyme assessed as maximum enzyme activity at 40 mM at pH 8 by Micrococcus lysodeikticus lysis-based enzyme assay in presence of 1 mM GSSG; set-up: scale not given: the % may be the effect or the level left; procedure, shortened: as §1
[9] = molecular target: Lysozyme C (Gallus gallus) (UniProt P00698); test: Renaturation of 1 mg/mL reduced hen egg white lysozyme assessed as maximum enzyme activity at 20 mM at pH 8 by Micrococcus lysodeikticus lysis-based enzyme assay in presence of 1 mM GSSG; set-up: scale not given: the % may be the effect or the level left; procedure, shortened: as §2
[10] = molecular target: Lysozyme C (Gallus gallus) (UniProt P00698); test: Renaturation of 1 mg/mL reduced hen egg white lysozyme assessed as maximum enzyme activity at 20 mM at pH 7 by Micrococcus lysodeikticus lysis-based enzyme assay in presence of 1 mM GSSG; set-up: scale not given: the % may be the effect or the level left; procedure, shortened: as §2
[11] = molecular target: Lysozyme C (Gallus gallus) (UniProt P00698); test: Renaturation of 0.1 mg/mL reduced hen egg white lysozyme assessed as apparent rate of renaturation at 3 mM at pH 8 by Micrococcus lysodeikticus lysis-based enzyme assay in presence of 0.2 mM GSSG
Procedure, shortened: (§3)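 Reduced lysozyme (10 mg/mL) diluted 100-fold into deoxygenated renaturation buffer: 0.1 M bis tris propane–HCl (pH 7.0) or 0.1 M Tris–HCl (pH 8.0), 1 mM EDTA, 0.5 M Gdn HCl, thiol plus GSSG. Mixed by vortexing for 15 s, held at 25 °C. 20 µL aliquots taken at set times and assayed for recovery of enzymatic activity.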

[12] = molecular target: Lysozyme C (Gallus gallus) (UniProt P00698); test: Renaturation of 0.1 mg/mL reduced hen egg white lysozyme assessed as maximum enzyme activity at 3 mM at pH 7 by Micrococcus lysodeikticus lysis-based enzyme assay in presence of 0.2 mM GSSG; set-up: scale not given: the % may be the effect or the level left; procedure, shortened: as §3
[13] = molecular target: Lysozyme C (Gallus gallus) (UniProt P00698); test: Renaturation of 0.1 mg/mL reduced hen egg white lysozyme assessed as maximum enzyme activity at 3 mM at pH 8 by Micrococcus lysodeikticus lysis-based enzyme assay in presence of 0.2 mM GSSG; set-up: scale not given: the % may be the effect or the level left; procedure, shortened: as §3
[14] = molecular target: Lysozyme C (Gallus gallus) (UniProt P00698); test: Renaturation of 0.1 mg/mL reduced hen egg white lysozyme assessed as apparent rate of renaturation at 0.5 mM at pH 8 by Micrococcus lysodeikticus lysis-based enzyme assay in presence of 0.2 mM GSSG; procedure, shortened: as §3
[15] = molecular target: Lysozyme C (Gallus gallus) (UniProt P00698); test: Renaturation of 0.1 mg/mL reduced hen egg white lysozyme assessed as apparent rate of renaturation at 3 mM at pH 7 by Micrococcus lysodeikticus lysis-based enzyme assay in presence of 0.2 mM GSSG; procedure, shortened: as §3
[16] = molecular target: Lysozyme C (Gallus gallus) (UniProt P00698); test: Renaturation of 0.1 mg/mL reduced hen egg white lysozyme assessed as apparent rate of renaturation at 0.5 mM at pH 7 by Micrococcus lysodeikticus lysis-based enzyme assay in presence of 0.2 mM GSSG; procedure, shortened: as §3
[17] = molecular target: Lysozyme C (Gallus gallus) (UniProt P00698); test: Renaturation of 0.1 mg/mL reduced hen egg white lysozyme assessed as maximum enzyme activity at 0.5 mM at pH 8 by Micrococcus lysodeikticus lysis-based enzyme assay in presence of 0.2 mM GSSG; set-up: scale not given: the % may be the effect or the level left; procedure, shortened: as §3
[18] = molecular target: Lysozyme C (Gallus gallus) (UniProt P00698); test: Renaturation of 0.1 mg/mL reduced hen egg white lysozyme assessed as maximum enzyme activity at 0.5 mM at pH 7 by Micrococcus lysodeikticus lysis-based enzyme assay in presence of 0.2 mM GSSG; set-up: scale not given: the % may be the effect or the level left; procedure, shortened: as §3
[19] = molecular target: Lysozyme C (Gallus gallus) (UniProt P00698); test: Renaturation of 0.1 mg/mL reduced hen egg white lysozyme assessed as maximum enzyme activity at 2 mM at pH 7 by Micrococcus lysodeikticus lysis-based enzyme assay in presence of 0.2 mM GSSG; set-up: scale not given: the % may be the effect or the level left; procedure, shortened: as §3
[20] = molecular target: Lysozyme C (Gallus gallus) (UniProt P00698); test: Renaturation of 0.1 mg/mL reduced hen egg white lysozyme assessed as maximum enzyme activity at 2 mM at pH 8 by Micrococcus lysodeikticus lysis-based enzyme assay in presence of 0.2 mM GSSG; set-up: scale not given: the % may be the effect or the level left; procedure, shortened: as §3
[21] = molecular target: Lysozyme C (Gallus gallus) (UniProt P00698); test: Renaturation of 0.1 mg/mL reduced hen egg white lysozyme assessed as apparent rate of renaturation at 2 mM at pH 7 by Micrococcus lysodeikticus lysis-based enzyme assay in presence of 0.2 mM GSSG; procedure, shortened: as §3
[22] = Solubility of the compound at pH 7; type: physicochemical; conditions: buffer
[23] = molecular target: Lysozyme C (Gallus gallus) (UniProt P00698); test: Renaturation of 0.1 mg/mL reduced hen egg white lysozyme assessed as apparent rate of renaturation at 2 mM at pH 8 by Micrococcus lysodeikticus lysis-based enzyme assay in presence of 0.2 mM GSSG; procedure, shortened: as §3
[24] = molecular target: Lysozyme C (Gallus gallus) (UniProt P00698); test: Renaturation of 0.1 mg/mL reduced hen egg white lysozyme assessed as apparent rate of renaturation at 0.25 mM at pH 8 by Micrococcus lysodeikticus lysis-based enzyme assay in presence of 0.2 mM GSSG; procedure, shortened: as §3
[25] = molecular target: Lysozyme C (Gallus gallus) (UniProt P00698); test: Renaturation of 0.1 mg/mL reduced hen egg white lysozyme assessed as maximum enzyme activity at 1 mM at pH 8 by Micrococcus lysodeikticus lysis-based enzyme assay in presence of 0.2 mM GSSG; set-up: scale not given: the % may be the effect or the level left; procedure, shortened: as §3
[26] = molecular target: Lysozyme C (Gallus gallus) (UniProt P00698); test: Renaturation of 0.1 mg/mL reduced hen egg white lysozyme assessed as apparent rate of renaturation at 1 mM at pH 8 by Micrococcus lysodeikticus lysis-based enzyme assay in presence of 0.2 mM GSSG; procedure, shortened: as §3
[27] = Solubility of the compound at pH 8; type: physicochemical; conditions: buffer
[28] = molecular target: Lysozyme C (Gallus gallus) (UniProt P00698); test: Renaturation of 0.1 mg/mL reduced hen egg white lysozyme assessed as maximum enzyme activity at 0.25 mM at pH 8 by Micrococcus lysodeikticus lysis-based enzyme assay in presence of 0.2 mM GSSG; set-up: scale not given: the % may be the effect or the level left; procedure, shortened: as §3
[29] = molecular target: Lysozyme C (Gallus gallus) (UniProt P00698); test: Renaturation of 1 mg/mL reduced hen egg white lysozyme assessed as maximum enzyme activity at 10 mM at pH 8 by Micrococcus lysodeikticus lysis-based enzyme assay in presence of 1 mM GSSG; set-up: scale not given: the % may be the effect or the level left; procedure, shortened: as §2
[30] = molecular target: Lysozyme C (Gallus gallus) (UniProt P00698); test: Renaturation of 1 mg/mL reduced hen egg white lysozyme assessed as apparent rate of renaturation at 10 mM at pH 8 by Micrococcus lysodeikticus lysis-based enzyme assay in presence of 1 mM GSSG; procedure, shortened: as §2
[31] = molecular target: Lysozyme C (Gallus gallus) (UniProt P00698); test: Renaturation of 1 mg/mL reduced hen egg white lysozyme assessed as apparent rate of renaturation at 10 mM at pH 7 by Micrococcus lysodeikticus lysis-based enzyme assay in presence of 0.5 mM GSSG; procedure, shortened: as §2
[32] = molecular target: Lysozyme C (Gallus gallus) (UniProt P00698); test: Renaturation of 1 mg/mL reduced hen egg white lysozyme assessed as maximum enzyme activity at 10 mM at pH 7 by Micrococcus lysodeikticus lysis-based enzyme assay in presence of 0.5 mM GSSG; set-up: scale not given: the % may be the effect or the level left; procedure, shortened: as §2
[33] = molecular target: Lysozyme C (Gallus gallus) (UniProt P00698); test: Renaturation of 1 mg/mL reduced hen egg white lysozyme assessed as maximum enzyme activity at 40 mM at pH 7 by Micrococcus lysodeikticus lysis-based enzyme assay in presence of 1 mM GSSG; set-up: scale not given: the % may be the effect or the level left; procedure, shortened: as §1
[34] = molecular target: Lysozyme C (Gallus gallus) (UniProt P00698); test: Renaturation of 1 mg/mL reduced hen egg white lysozyme assessed as apparent rate of renaturation at 40 mM at pH 7 by Micrococcus lysodeikticus lysis-based enzyme assay in presence of 1 mM GSSG; procedure, shortened: as §1

OCCS [2-MERCAPTOETHANOL]
pKa [1]: 9.6

C[N+](C)(CCC[N+](C)(C)Cc1ccc(S)cc1)Cc1ccc(S)cc1.[Br-].[Br-]
Activity [2]: 0.023 min⁻¹
Activity [3]: 0.015 min⁻¹
Activity [4]: 0.022 min⁻¹
Activity [5]: 0.012 min⁻¹
solubility [6]: soluble
Activity [7]: 83%
Activity [8]: 77%
Activity [9]: 88%
Activity [10]: 86%

N[C@@H](CS)C(=O)O [CYSTEINE]
pKa [1]: 8.7

O=C(OCCOCCOCCOCCS)c1ccccc1S
Activity [11]: 0.023 min⁻¹
Activity [12]: 2%
Activity [13]: 27%
Activity [14]: 0.061 min⁻¹
Activity [15]: 0.01 min⁻¹
Activity [16]: 0.008 min⁻¹
Activity [17]: 76%
Activity [18]: 85%

O=C(OCCOCCOCCOCCS)c1ccc(S)cc1
Activity [11]: 0.072 min⁻¹
Activity [12]: 36%
Activity [13]: 43%
Activity [14]: 0.087 min⁻¹
Activity [15]: 0.045 min⁻¹
Activity [16]: 0.038 min⁻¹
Activity [17]: 73%
Activity [18]: 39%

O=C(OCCOCCOCCS)c1ccccc1S
Activity [19]: 19%
Activity [20]: 62%
Activity [21]: 0.001 min⁻¹
Activity [14]: 0.041 min⁻¹
Activity [16]: 0.013 min⁻¹
solubility [22]: 4000 µM (≈ 1210 µg/mL)
Activity [17]: 58%
Activity [18]: 55%
Activity [23]: 0.009 min⁻¹

O=C(OCCOCCOCCS)c1ccc(S)cc1
Activity [11]: 0.1 min⁻¹
Activity [12]: 23%
Activity [13]: 16%
Activity [14]: 0.076 min⁻¹
Activity [15]: 0.02 min⁻¹
Activity [16]: 0.025 min⁻¹
Activity [17]: 63%
Activity [18]: 57%

O=C(OCCOCCOCCS)c1ccccc1
Activity [24]: 0.028 min⁻¹
Activity [25]: 2%
Activity [26]: 0.012 min⁻¹
solubility [27]: 2000 µM (≈ 541 µg/mL)
Activity [28]: 68%

O=C(OCCOCCS)c1ccc(S)cc1
Activity [11]: 0.08 min⁻¹
Activity [13]: 9%
Activity [14]: 0.072 min⁻¹
Activity [17]: 53%

C[N+](C)(CCCCCC[N+](C)(C)Cc1ccc(S)cc1)Cc1ccc(S)cc1.[Br-].[Br-]
Activity [4]: 0.017 min⁻¹
Activity [29]: 78%
Activity [5]: 0.011 min⁻¹
solubility [6]: soluble
Activity [7]: 74%
Activity [30]: 0.016 min⁻¹
Activity [9]: 49%
Activity [31]: 0.013 min⁻¹
Activity [32]: 70%

C[N+](C)(C)Cc1ccc(S)cc1
Activity [2]: 0.018 min⁻¹
Activity [33]: 82%
Activity [34]: 0.017 min⁻¹
Activity [8]: 81%
